Test results taken from PMC12663558 (Scientific Reports, 2025).

Experiments:
CT-DNA (calf thymus DNA) = experiment: UV-Vis titration with CT-DNA; type: binding; conditions: 298 K; for apparent binding constant Kapp with CT-DNA: UV-Vis titration, Tris-HCl pH 7.2; for standard Gibbs free energy change ΔG° of CT-DNA binding: ΔG° = -RTlnKapp
In short: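 CT-DNA stock was 1.5 mg/mL in Tris-HCl pH 7.2, made at 4 °C, with A260/A280 of 1.8–1.9; it was quantified by ε260 = 6600 M−1cm−1. 50 µL of stock was added to 1.45 mL buffer. Test compound (10−4 M stock in water) was added stepwise up to 9.09–13.29 µM, with 2 min at 298 K per step and absorbance read at 260 nm. Kapp = intercept/slope of the 1/(A−A0) versus 1/[Ligand] plot. ΔG° = −RTlnKapp at 298 K.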

Lipophilicity = type: physicochemical; conditions: 2-octanol/water
In short: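 Shake-flask partition used 2-octanol and doubly distilled water 1:1 v/v (10 mL total) with 0.001 g test compound. The mixture was shaken overnight, left to equilibrate 1 h, and the phases separated. Compound in each phase was quantified by UV-Vis. log P was taken from the octanol/water concentration ratio.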

[1] = molecular target: bovine serum albumin (BSA) (Bos taurus, UniProt P02769); experiment: UV-Vis titration with BSA; type: binding; conditions: for standard Gibbs free energy change ΔG° of BSA binding: 298 K, ΔG° = -RTlnKapp
Chain of bovine serum albumin (BSA) (P02769 25-607): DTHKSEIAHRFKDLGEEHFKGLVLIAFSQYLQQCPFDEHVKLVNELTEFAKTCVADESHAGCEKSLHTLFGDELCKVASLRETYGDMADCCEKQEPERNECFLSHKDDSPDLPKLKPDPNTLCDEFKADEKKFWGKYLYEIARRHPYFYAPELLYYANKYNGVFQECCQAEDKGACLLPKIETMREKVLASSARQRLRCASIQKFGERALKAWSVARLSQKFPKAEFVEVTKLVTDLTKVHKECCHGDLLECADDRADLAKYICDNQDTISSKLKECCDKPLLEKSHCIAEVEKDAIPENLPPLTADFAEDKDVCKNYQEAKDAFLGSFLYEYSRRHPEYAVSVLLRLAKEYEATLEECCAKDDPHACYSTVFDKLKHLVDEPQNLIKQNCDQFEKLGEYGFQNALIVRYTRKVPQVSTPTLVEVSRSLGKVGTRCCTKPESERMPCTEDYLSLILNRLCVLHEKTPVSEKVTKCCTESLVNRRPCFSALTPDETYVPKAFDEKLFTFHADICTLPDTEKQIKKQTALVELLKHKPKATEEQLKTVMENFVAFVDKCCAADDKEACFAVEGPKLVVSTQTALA
In short: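 BSA stock was 3 mg/mL in Tris-HCl pH 7.2, made at 4 °C and quantified by ε280 = 44,300 M−1cm−1; 500 µL of stock was diluted with 1.00 mL buffer. Test compound (10−4 M stock in water) was added stepwise up to 6.83–10.18 µM, with 2 min equilibration at 298 K per step and readings at 280 nm. Kapp = intercept/slope of 1/(A−A0) versus 1/[Ligand]. ΔG° = −RTlnKapp (R 1.987 cal mol−1 K−1, T 298 K).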

[2] = DPPH free radical scavenging assay; type: biochemical; conditions: standard control, compared with 3a-c
In short: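 DPPH stock was 0.1 mM in ethanol. Test compound solutions at 10, 25, 50, 100, 250, 500 and 1000 µg/mL (concentrations before mixing) were each mixed 1:1 v/v with the DPPH solution. Mixtures were vortexed 10 s and kept in the dark at room temperature for 30 min, then absorbance was read at 517 nm. Ascorbic acid was the reference antioxidant. Scavenging was calculated from absorbance by equation.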

DNA = conditions: traditional intercalators, typical range; cited from earlier work

Row | logP (Lipophilicity) | Kd [1] [µM] | standard Gibbs free energy change ΔG° of BSA binding [1] [kcal/mol] | Molecule | apparent binding constant Kapp with CT-DNA (CT-DNA (calf thymus DNA)) | standard Gibbs free energy change ΔG° of CT-DNA binding (CT-DNA (calf thymus DNA)) [kcal/mol] | DPPH free radical scavenging activity (in words) [2] | binding constant Kb with DNA (DNA)
1 | 1.29 | 151 | -5.21 | O=C1Nc2ccccc2/C1=N/N=C/c1cccc([N+](=O)[O-])c1 [3a, (Z)−3-(((E)−3-nitrobenzylidene)hydrazineylidene)indolin-2-one] | 1.01 × 10^4 M^− 1 | -5.46 | – | –
2 | 2.3 | 136 | -5.27 | COc1ccccc1/C=N/N=C1\C(=O)Nc2ccccc21 [3b, (Z)−3-(((E)−2-methoxybenzylidene)hydrazineylidene)indolin-2-one] | 1.17 × 10^4 M^− 1 | -5.55 | – | –
3 | – | – | – | O=C1O[C@H]([C@@H](O)CO)C(O)=C1O [ascorbic acid, Ascorbic acid] | – | – | highest scavenging activity | –
4 | – | – | – | CC[n+]1c(-c2ccccc2)c2cc(N)ccc2c2ccc(N)cc21 [ethidium bromide] | – | – | – | 10^6 to 10^7 M^− 1
5 | – | – | – | [Ru(phen)DPPZ] | – | – | – | 10^6 to 10^7 M^− 1
